A word on the IC50: it is the midpoint of a concentration-inhibition curve.

For series [1], the species on record is Homo sapiens. Description: Inhibition of His-tagged human recombinan2N4R tau protein aggregation assessed as inhibition octadecyl sulphate-induced fibrillation at 10 uM by filter trap assay.
The nature of series [2]: Inhibition of His-tagged human recombinant 2N4R tau protein aggregation assessed as inhibition octadecyl sulphate-induced fibrillation by filter trap assay.
Series [3] is filed under the species Homo sapiens. The series can be described thus: Inhibition of His-tagged human recombinan2N4R tau protein aggregation assessed as inhibition octadecyl sulphate-induced fibrillation up to 10 uM by filter trap assay.
In series [4] the test system is Brain. The series can be described thus: Induction of apoptosis in human tau P301L mutant expressing JNPL3 transgenic mouse brain slice assessed as cleaved PARP1 after 7 days by densitometry. The series is classed as tissue-based. The settings on record: 168 h. The method in brief: (§1)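 Cortex and hippocampus slices (400 μm) cut from postnatal day 10 JNPL3 mouse brain, cultured 14 days on membrane inserts in 25% serum medium, then dosed for 7 days. The contralateral hemisphere received DMSO vehicle (0.008% final) as within-animal control. Slices were sonicated in cold RIPA with protease/phosphatase inhibitors and spun 20,000g for 20 min at 4°C. Supernatant α-tubulin and cleaved PARP1 were immunoblotted and quantified by densitometry (n = 3), normalized to vehicle.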

For series [5], the species on record is Homo sapiens. The series can be described thus: Inhibition of human tau aggregation in human tau P301L mutant expressing JNPL3 transgenic mouse brain slices at 100 nM.
For series [6], the species on record is Homo sapiens. The series can be described thus: Induction of human tau aggregation in human tau P301L mutant expressing JNPL3 transgenic mouse brain slices at >=300 nM.
Series [7] is filed under the species Homo sapiens. The series can be described thus: Inhibition of human tau aggregation in human tau P301L mutant expressing JNPL3 transgenic mouse brain slices at 0.1 nM to 1 uM after 7 days. The series is classed as tissue-based. The gist of the method: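 Slices from postnatal day 10 JNPL3 mice were cultured 14 days, then exposed 7 days to compound (0.1 nM–1 μM). The contralateral hemisphere received DMSO (0.008%) as control. RIPA extracts were equalized for total protein, incubated in 1% sarkosyl for 30 min at room temperature, and spun 100,000g for 1 h at 20°C. The insoluble pellet was boiled in SDS buffer, immunoblotted with CP27 and quantified by densitometry (n = 3) relative to vehicle.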

The subject of series [8] is Brain. Description: Induction of apoptosis in human tau P301L mutant expressing JNPL3 transgenic mouse brain slice assessed as change in alpha-tubulin level at 1 nM after 7 days by densitometry. The format is tissue-based. The following applies: 168 h, 0.001 µM. The gist of the method:
as §1

The source made the active and inactive calls. The rule behind the calls is not given here.

As to `CCN1/C(=C/C=C/c2oc3ccccc3[n+]2CC)Oc2ccccc21`, the result in the series listed under Homo sapiens [1] was inactive. Also, in series [2], the IC50 was > 10000 nM.

In the case of `CCCCCCN1/C(=C/C=C/c2sc3ccccc3[n+]2CCCCCC)Sc2ccccc21`, the concentration for half-maximal inhibition (IC50) in series [2] is > 10000 nM. For the same molecule, the outcome in the series filed under Homo sapiens [3] was inactive.

Turning to `CCCN1/C(=C/C=C/C2=[N+](CCC)c3ccccc3C2(C)C)C(C)(C)c2ccccc21`, in series [2], the IC50 turned out to be 2570 nM.

Take `CCN1/C(=C/C=C/c2sc3ccccc3[n+]2CC)Sc2ccccc21`: in series [2], the IC50 worked out at 960 nM.

For the molecule `CCN1/C(=C/C=C/C=C/C=C/c2sc3ccccc3[n+]2CC)Sc2ccccc21`, the half-inhibitory concentration (IC50) in series [2] is 5000 nM.

As for `CCC(/C=C1\Sc2ccc(OC)cc2N1CCO)=C\c1sc2ccc(OC)cc2[n+]1CCO`, the 50% inhibitory concentration (IC50) in series [2] stood at 290 nM.

With `CC(/C=C1\Sc2ccccc2N1CCCS(=O)(=O)[O-])=C\c1sc2ccccc2[n+]1CCCS(=O)(=O)[O-].CC[n+]1ccccc1`, the IC50 in series [2] was > 10000 nM.

On to `CCN1/C(=C/C=C/C=C/c2sc3ccccc3[n+]2CC)Sc2ccccc21` [DITHIAZANINE IODIDE], for which, in series [2], the IC50 stood at 2150 nM.

With `CCN1/C(=C/C(C)=C/c2sc3c4ccccc4ccc3[n+]2CC)Sc2c1ccc1ccccc21`, in series [2], the 50% inhibitory concentration (IC50) was determined as 3290 nM.

Take `CCN1/C(=C/c2sc3ccccc3[n+]2CC)Sc2ccccc21`: in series [2], the half-maximal inhibitory concentration (IC50) is 10000 nM.

Regarding `CCN1/C(=C/C(C)=C/c2sc3ccccc3[n+]2CC)Sc2ccccc21.[I-]`, the Activity entry with Brain [4] and with Brain [8] was “Non-toxic” in each case. Moreover, the result in the series listed under Homo sapiens [5] was inactive. Besides, the result in the series filed under Homo sapiens [6] and in the series filed under Homo sapiens [7] was Active. The half-maximal inhibitory concentration (IC50) in series [2] was determined as 280 nM.
